Calls of active or inactive are those of the source. No cut-off for these calls is given here.

The test system of assay [1] is Caenorhabditis elegans. As to the kind of experiment: Antioxidant activity against parquat-induced oxidative stress in wild type Caenorhabditis elegans Bristol N2 assessed as increase in survival time at 500 nM to 1 uM. It is filed as functional, organism-based. The method, boiled down: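 Age-synchronised 7-day-old adult N2 worms were placed overnight on agar plates with 40 μM FUDR and paraquat, with or without compound (50 nM, 500 nM, 1 μM), at 20 °C. Viability was scored over 20 h, with 30 worms per trial in three independent experiments. Survival was plotted as Kaplan–Meier curves.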

Assay [2] concerns Caenorhabditis elegans. As to the kind of experiment: Antioxidant activity against parquat-induced oxidative stress in wild type Caenorhabditis elegans Bristol N2 assessed as increase in survival time at 500 nM (reference value: 17.64 +/- 0.19 days). The class given is functional.
The test system of assay [3] is Caenorhabditis elegans. The experiment in a line: Antioxidant activity against parquat-induced oxidative stress in wild type Caenorhabditis elegans Bristol N2 assessed as increase in survival time at 50 nM (reference value: 17.64 +/- 0.19 days). It is filed as functional.
Assay [4] relates to Caenorhabditis elegans. The experiment in a line: Antioxidant activity against heat-induced oxidative stress in wild type Caenorhabditis elegans Bristol N2 assessed as increase in survival time measured for 16 hrs at 37 degC relative to control. The class given is functional, organism-based.
Assay [5] deals with Caenorhabditis elegans. The experiment in a line: Antioxidant activity against heat-induced oxidative stress in wild type Caenorhabditis elegans Bristol N2 assessed as increase in survival time at 1 uM […] relative to control. The class given is functional.
Assay [6] relates to Caenorhabditis elegans. As to the kind of experiment: Antioxidant activity against heat-induced oxidative stress in wild type Caenorhabditis elegans Bristol N2 assessed as increase in survival time at 500 nM […] relative to control. It is filed as functional.
Assay [7] concerns Caenorhabditis elegans. As to the kind of experiment: Antioxidant activity against parquat-induced oxidative stress in wild type Caenorhabditis elegans Bristol N2 assessed as increase in survival time. The class given is functional, organism-based. In short, it runs like this: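 Seven-day-old synchronised N2 adults, 30 worms per trial at 20 °C. Worms were placed overnight on agar containing paraquat and 40 μM FUDR, with or without test compound. Viability was scored over a 20 h period. Three independent experiments.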

Assay [8] relates to Caenorhabditis elegans. As to the kind of experiment: Antioxidant activity against parquat-induced oxidative stress in wild type Caenorhabditis elegans Bristol N2 assessed as increase in survival time at 1 uM (reference value: 17.64 +/- 0.19 days). It is filed as functional.
The subject of assay [9] is Caenorhabditis elegans. As to the kind of experiment: Antioxidant activity in wild type Caenorhabditis elegans Bristol N2 assessed as decrease in oxidative stress-induced carboxymethyllysine formation by ELISA. It is filed as functional, organism-based. In short, it runs like this: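 Protein extracts came from N2 worms treated for 7 days with or without compound, with 40 μM FUDR; protein was quantified. CML was measured by competitive ELISA on streptavidin-coated plates using biotinylated glucose-glycated BSA and an HRP-labelled mouse monoclonal anti-CML antibody.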

For assay [10], the system named is Caenorhabditis elegans. The experiment in a line: Antioxidant activity against lipid peroxidation in wild type Caenorhabditis elegans Bristol N2 assessed as decrease of malondialdehyde level. It is filed as functional, organism-based. In short, it runs like this:
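N2 worms were kept 7 days on plates with 40 μM FUDR, with or without compound. They were washed by sucrose flotation, homogenised in Tris-HCl pH 7.9 buffer with protease inhibitors, and centrifuged. The lysate was treated with 8.1% SDS for 10 min at room temperature, then boiled 60 min with 20% acetic acid and 0.6% thiobarbituric acid, with 0.01% BHT present. A butanol:pyridine (15:1) extract was read at 532 nm against a tetramethoxypropane standard. MDA was expressed as nmol/g protein.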

For assay [11], the system named is Caenorhabditis elegans. The experiment in a line: Antioxidant activity against heat-induced oxidative stress in wild type Caenorhabditis elegans Bristol N2 assessed as increase in survival time at 50 nM […] relative to control. It is filed as functional.

As to `CCOC(=O)c1cc2c(=O)n3nc(SCC)n(-c4ccccc4)c3c(C#N)c2[nH]1`, the outcome in the assay on Caenorhabditis elegans [1] and with Caenorhabditis elegans [2] was inactive.

In the case of `CCSc1nn2c(=O)c(C#N)c(N)c(C#N)c2n1-c1ccccc1`, the results for the Time in the assay on Caenorhabditis elegans [3], in the assay on Caenorhabditis elegans [8] and in the assay on Caenorhabditis elegans [2] were 18 days, 21 days and 19.76 days, respectively. Also, the Activity entry in the assay on Caenorhabditis elegans [4], in the assay with Caenorhabditis elegans [7], with Caenorhabditis elegans [9] and in the assay on Caenorhabditis elegans [10] was “Dose-dependent effect” each time. Moreover, the entries for the “fold change (FC)” value with Caenorhabditis elegans [5], with Caenorhabditis elegans [6] and with Caenorhabditis elegans [11] were 2.5, 2 and 1.8, respectively.

`CCSc1nn2c(=O)c(/C=N/O)c(Cl)c(C#N)c2n1-c1ccccc1`: the outcome in the assay on Caenorhabditis elegans [1] and in the assay with Caenorhabditis elegans [2] was inactive.

In the case of `CCSc1nn2c(=O)c(/C=N/O)c(NCC(C)C)c(C#N)c2n1-c1ccccc1`, the outcome in the assay on Caenorhabditis elegans [1] and in the assay with Caenorhabditis elegans [2] was inactive.
